Measurements taken from ChEMBL document CHEMBL1137218, “Long hydrocarbon chain ether diols and ether diacids that favorably alter lipid disorders in vivo” (J Med Chem, 2004).
pIC50: −log10 of the molar value.

Legend:
Rattus norvegicus [1] = experiment: Insulin levels in female obese rats two weeks post treatment at 10 mg/kg oral dose; pretreatment value = 8.2 ng/mL; format: functional
Rattus norvegicus [2] = organism: Rattus norvegicus; experiment: In vitro inhibitory concentration against lipid synthesis in primary rat hepatocyte culture; format: functional
Outline: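 Primary hepatocytes isolated from male Sprague-Dawley rats (Seglen method) and plated on collagen in DMEM with 20% FBS, 100 nM insulin, 25 mM glucose. Medium made serum-free after 4 h, cultured overnight to monolayers. Then 4 h incubation with 0.25 μCi [14C]-acetate/well (1 Ci/mol) and 0–300 μM compound. Lipids extracted into scintillant and counted. IC50 derived from lipid synthesis rates by nonlinear sigmoidal fit.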

Rattus norvegicus [3] = experiment: Serum Triglyceride levels in female obese rats two weeks post treatment at 3 mg/kg oral dose; pretreatment value = 769 mg/dL; format: functional
Rattus norvegicus [4] = experiment: Serum NEFA levels in female obese rats one week post treatment at 30 mg/kg oral dose; pretreatment value = 1.3 mg/dL; format: functional
Rattus norvegicus [5] = experiment: Insulin levels in female obese rats two weeks post treatment at 100 mg/kg oral dose; pretreatment value = 12.7 ng/mL; format: functional
Rattus norvegicus [6] = experiment: Serum Non-HDL cholesterol levels in female obese rats one week post treatment at 30 mg/kg oral dose; pretreatment value = 31 mg/dL; format: functional
Outline: (§1)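 Female obese Zucker fatty rats (10–12 weeks, 400–500 g), once-daily oral gavage in 20% EtOH/80% PEG-200 (v/v) for up to 14 days. Serum drawn after a 6 h fast, pre-dose and at days 7 and 14. Non-HDL cholesterol is serum total cholesterol times the percent area of the non-HDL peaks in a Superose 6HR gel-filtration profile with on-line cholesterol detection. n = 4 per dose.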

Rattus norvegicus [7] = experiment: Percent change from pre-treatment triglycerides level at 100 mg/Kg after 2 weeks; format: functional
Outline: (§2)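 Female obese Zucker fatty rats Crl:(Zuc)-faBR, 10–12 weeks old (400–500 g), n=3–4, fed chow. Dosed by oral gavage once daily in 20% EtOH/80% PEG-200 for up to 14 days. Serum taken after a 6 h fast before dosing, at day 7 (orbital plexus) and at day 14 (cardiac puncture). TG by enzymatic kit on analyzer. HDL-C and non-HDL-C from Superose 6 gel-filtration profile area × total cholesterol. Results given as % change from pretreatment.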

Rattus norvegicus [8] = experiment: Serum Non-HDL cholesterol levels in female obese rats one week post treatment at 10 mg/kg oral dose; pretreatment value = 25 mg/dL; format: functional; outline: as §1
Rattus norvegicus [9] = experiment: Blood glucose levels in female obese rats one week post treatment at 3 mg/kg oral dose; pretreatment value = 117 mg/dL; format: functional
Rattus norvegicus [10] = experiment: Blood glucose levels in female obese rats two weeks post treatment at 100 mg/kg oral dose; pretreatment value = 105 mg/dL; format: functional
Rattus norvegicus [11] = experiment: Percent change from pre-treatment triglycerides level at 100 mg/Kg after 1 week; format: functional; outline: as §2
Rattus norvegicus [12] = experiment: Insulin levels in female obese rats one week post treatment at 3 mg/kg oral dose; pretreatment value = 12.9 ng/mL; format: functional
Rattus norvegicus [13] = experiment: Percent change from pre-treatment Non HDL-Cholesterol level at 100 mg/Kg after 1 week; format: functional; outline: as §2
Rattus norvegicus [14] = experiment: Serum Triglyceride levels in female obese rats one week post treatment at 10 mg/kg oral dose; pretreatment value = 943 mg/dL; format: functional
Rattus norvegicus [15] = experiment: Serum Non-HDL cholesterol levels in female obese rats one week post treatment at 100 mg/kg oral dose; pretreatment value = 23 mg/dL; format: functional; outline: as §1
Rattus norvegicus [16] = experiment: Percent change from pre-treatment Non HDL-Cholesterol level at 100 mg/Kg after 2 weeks; format: functional; outline: as §2
Rattus norvegicus [17] = experiment: Serum Triglyceride levels in female obese rats one week post treatment at 30 mg/kg oral dose; pretreatment value = 1240 mg/dL; format: functional
Rattus norvegicus [18] = experiment: Blood glucose levels in female obese rats one week post treatment at 100 mg/kg oral dose; pretreatment value = 105 mg/dL; format: functional
Rattus norvegicus [19] = experiment: Serum Non-HDL cholesterol levels in female obese rats two weeks post treatment at 30 mg/kg oral dose; pretreatment value = 31 mg/dL; format: functional; outline: as §1
Rattus norvegicus [20] = experiment: Serum HDL cholesterol levels in female obese rats one week post treatment at 30 mg/kg oral dose; pretreatment value = 42 mg/dL; format: functional
Rattus norvegicus [21] = experiment: Percent change from pre-treatment HDL-Cholesterol level at 100 mg/Kg after 1 week; format: functional; outline: as §2
Rattus norvegicus [22] = experiment: Percent change from pre-treatment HDL-Cholesterol level at 100 mg/Kg after 2 weeks; format: functional; outline: as §2
Rattus norvegicus [23] = experiment: Serum Triglyceride levels in female obese rats two weeks post treatment at 100 mg/kg oral dose; pretreatment value = 746 mg/dL; format: functional
Rattus norvegicus [24] = experiment: Blood glucose levels in female obese rats one week post treatment at 30 mg/kg oral dose; pretreatment value = 109 mg/dL; format: functional
Rattus norvegicus [25] = experiment: Serum NEFA levels in female obese rats two weeks post treatment at 100 mg/kg oral dose; pretreatment value = 1.1 mg/dL; format: functional
Rattus norvegicus [26] = experiment: Serum Non-HDL cholesterol levels in female obese rats two weeks post treatment at 100 mg/kg oral dose; pretreatment value = 23 mg/dL; format: functional; outline: as §1
Rattus norvegicus [27] = experiment: Insulin levels in female obese rats one week post treatment at 10 mg/kg oral dose; pretreatment value = 8.2 ng/mLL; format: functional
Rattus norvegicus [28] = experiment: Insulin levels in female obese rats one week post treatment at 30 mg/kg oral dose; pretreatment value = 9 ng/mL; format: functional
Rattus norvegicus [29] = experiment: Serum HDL cholesterol levels in female obese rats two weeks post treatment at 10 mg/kg oral dose; pretreatment value = 61 mg/dL; format: functional
Rattus norvegicus [30] = experiment: Serum NEFA levels in female obese rats one week post treatment at 3 mg/kg oral dose; pretreatment value = 1.1 mg/dL; format: functional
Rattus norvegicus [31] = experiment: Serum Triglyceride levels in female obese rats two weeks post treatment at 30 mg/kg oral dose; pretreatment value = 1004 mg/dL; format: functional
Rattus norvegicus [32] = experiment: Insulin levels in female obese rats two weeks post treatment at 3 mg/kg oral dose; pretreatment value = 13.3 ng/mL; format: functional
Rattus norvegicus [33] = experiment: Serum NEFA levels in female obese rats one week post treatment at 30 mg/kg oral dose; pretreatment value = 1.2 mg/dL; format: functional
Rattus norvegicus [34] = experiment: Serum Triglyceride levels in female obese rats two weeks post treatment at 3 mg/kg oral dose; pretreatment value = 1111 mg/dL; format: functional
Rattus norvegicus [35] = experiment: Serum NEFA levels in female obese rats one week post treatment at 10 mg/kg oral dose; pretreatment value = 1.4 mg/dL; format: functional
Rattus norvegicus [36] = experiment: Serum NEFA levels in female obese rats two weeks post treatment at 3 mg/kg oral dose; pretreatment value = 1.1 mg/dL; format: functional
Rattus norvegicus [37] = experiment: Insulin levels in female obese rats two weeks post treatment at 100 mg/kg oral dose; pretreatment value = 8.6 ng/mL; format: functional
Rattus norvegicus [38] = experiment: Insulin levels in female obese rats two weeks post treatment at 30 mg/kg oral dose; pretreatment value = 9 ng/mL; format: functional
Rattus norvegicus [39] = experiment: Blood glucose levels in female obese rats two weeks post treatment at 10 mg/kg oral dose; pretreatment value = 110 mg/dL; format: functional
Rattus norvegicus [40] = experiment: Serum Non-HDL cholesterol levels in female obese rats two weeks post treatment at 10 mg/kg oral dose; pretreatment value = 33 mg/dL
Rattus norvegicus [41] = experiment: Serum Triglyceride levels in female obese rats two weeks post treatment at 10 mg/kg oral dose; pretreatment value = 1185 mg/dL; format: functional

Compound: CC(C)(CO)CCCCOCCCCC(C)(C)CO
- Activity (Rattus norvegicus [1]): 9 ng/mL
- pIC50 (Rattus norvegicus [2]): 4.96
- Activity (Rattus norvegicus [3]): 934 mg/dL
- Activity (Rattus norvegicus [4]): 0.76 mg/dL
- Activity (Rattus norvegicus [5]): 12.8 ng/mL
- Activity (Rattus norvegicus [6]): 20 mg/dL
- Change (Rattus norvegicus [7]): -71%
- Activity (Rattus norvegicus [8]): 30 mg/dL
- Activity (Rattus norvegicus [9]): 114 mg/dL
- Activity (Rattus norvegicus [10]): 101 mg/dL
- Change (Rattus norvegicus [11]): -77%
- Activity (Rattus norvegicus [12]): 15.1 ng/mL
- Change (Rattus norvegicus [13]): -38%
- Activity (Rattus norvegicus [14]): 629 mg/dL
- Activity (Rattus norvegicus [15]): 14 mg/dL
- Change (Rattus norvegicus [16]): 11%
- Activity (Rattus norvegicus [17]): 271 mg/dL
- Activity (Rattus norvegicus [18]): 107 mg/dL
- Activity (Rattus norvegicus [19]): 33 mg/dL
- Activity (Rattus norvegicus [20]): 149 mg/dL
- Change (Rattus norvegicus [21]): 234%
- Change (Rattus norvegicus [22]): 366%
- Activity (Rattus norvegicus [23]): 219 mg/dL
- Activity (Rattus norvegicus [24]): 140 mg/dL
- Activity (Rattus norvegicus [25]): 0.83 mg/dL
- Activity (Rattus norvegicus [26]): 26 mg/dL
- Activity (Rattus norvegicus [27]): 8.9 ng/mL

Compound: CC(C)(CO)CCCCCOCCCCCC(C)(C)CO
- Activity (Rattus norvegicus [28]): 12.4 ng/mL
- pIC50 (Rattus norvegicus [2]): 5.40
- Activity (Rattus norvegicus [6]): 15 mg/dL
- Change (Rattus norvegicus [7]): -82%
- Activity (Rattus norvegicus [10]): 104 mg/dL
- Activity (Rattus norvegicus [29]): 110 mg/dL
- Change (Rattus norvegicus [11]): -91%
- Change (Rattus norvegicus [13]): -82%
- Activity (Rattus norvegicus [30]): 1.3 mg/dL
- Activity (Rattus norvegicus [31]): 424 mg/dL
- Activity (Rattus norvegicus [15]): 5 mg/dL
- Change (Rattus norvegicus [16]): -68%
- Activity (Rattus norvegicus [32]): 11.4 ng/mL
- Activity (Rattus norvegicus [18]): 72 mg/dL
- Activity (Rattus norvegicus [33]): 0.89 mg/dL
- Activity (Rattus norvegicus [34]): 1116 mg/dL
- Activity (Rattus norvegicus [19]): 32 mg/dL
- Activity (Rattus norvegicus [35]): 1.3 mg/dL
- Activity (Rattus norvegicus [36]): 1.5 mg/dL
- Activity (Rattus norvegicus [37]): 4.4 ng/mL
- Activity (Rattus norvegicus [38]): 10.4 ng/mL
- Change (Rattus norvegicus [21]): 99%
- Activity (Rattus norvegicus [39]): 119 mg/dL
- Change (Rattus norvegicus [22]): 133%
- Activity (Rattus norvegicus [40]): 53 mg/dL
- Activity (Rattus norvegicus [26]): 10 mg/dL
- Activity (Rattus norvegicus [41]): 1420 mg/dL
